Laboratory results published in ChEMBL document CHEMBL4257504, “Tricyclic xanthine derivatives containing a basic substituent: adenosine receptor affinity and drug-related properties” (Medchemcomm, 2018).
Converted amounts (≈) assume the structure as drawn. Values belong to the compound of their own block, whether it stands above or below them.

Experiments:
[1] = molecular target: T1, Adenosine receptor A2b (Homo sapiens, UniProt P29275); test: […] from human adenosine A2B receptor expressed in CHO cell membranes; conditions: in the assay text read “[3H]PSB-603” for “[3H]PSB-602”
T1 sequence (P29275 whole entry): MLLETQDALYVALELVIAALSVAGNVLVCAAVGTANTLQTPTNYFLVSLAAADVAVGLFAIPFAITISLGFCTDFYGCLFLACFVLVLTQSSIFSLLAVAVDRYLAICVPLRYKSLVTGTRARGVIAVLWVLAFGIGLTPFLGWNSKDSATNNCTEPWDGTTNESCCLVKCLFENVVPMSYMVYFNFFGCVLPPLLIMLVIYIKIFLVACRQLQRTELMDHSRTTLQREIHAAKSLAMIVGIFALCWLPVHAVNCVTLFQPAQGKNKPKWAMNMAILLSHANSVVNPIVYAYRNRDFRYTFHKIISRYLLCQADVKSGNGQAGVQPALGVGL
In short: (§1)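 Membranes from CHO cells recombinantly expressing human A2B or A3 receptor. Radioligands are [3H]PSB-603 for A2B and [3H]PSB-11 for A3. Competition curves use six to ten test-compound concentrations spanning three orders of magnitude, with at least three independent experiments.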

[2] = molecular target: Cytochrome P450 3A4 (Homo sapiens, UniProt P08684); test: Inhibition of recombinant human CYP3A4 by bioluminescence method; format: ADME
Chain of Cytochrome P450 3A4 (P08684 whole entry): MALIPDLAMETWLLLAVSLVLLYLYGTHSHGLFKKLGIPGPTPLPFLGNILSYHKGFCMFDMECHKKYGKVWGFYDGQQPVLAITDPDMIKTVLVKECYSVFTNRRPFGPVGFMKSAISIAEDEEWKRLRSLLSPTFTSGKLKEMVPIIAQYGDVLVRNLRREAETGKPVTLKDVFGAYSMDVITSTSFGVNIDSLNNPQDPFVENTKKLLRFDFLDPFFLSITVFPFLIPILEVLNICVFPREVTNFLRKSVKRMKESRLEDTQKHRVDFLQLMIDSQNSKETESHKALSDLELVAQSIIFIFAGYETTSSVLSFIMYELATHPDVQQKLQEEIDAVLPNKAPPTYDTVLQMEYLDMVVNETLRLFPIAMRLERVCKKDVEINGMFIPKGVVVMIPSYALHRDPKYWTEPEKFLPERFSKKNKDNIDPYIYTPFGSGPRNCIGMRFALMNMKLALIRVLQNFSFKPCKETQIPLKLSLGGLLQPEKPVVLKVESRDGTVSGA

[3] = Solubility of compound in water after over night incubation by UV spectroscopic method; format: physicochemical
In short: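 Compound (10 mg, basic form) is suspended in 2 mL water, boiled 5 min, left overnight at 20 °C and filtered. The filtrate is diluted 10–80-fold in MeOH and read by UV in 90% MeOH/H2O. Concentration comes from seven-point standard curves (10^-3 to 10^-1 mg/mL) by linear regression, multiplied by the dilution factor.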

[4] = molecular target: T2, Adenosine receptor A1 (Rattus norvegicus, UniProt P25099); test: Displacement of [3H]CCPA from adenosine A1 receptor in rat brain cortical membranes; format: cell membranes
T2 sequence (P25099 whole entry): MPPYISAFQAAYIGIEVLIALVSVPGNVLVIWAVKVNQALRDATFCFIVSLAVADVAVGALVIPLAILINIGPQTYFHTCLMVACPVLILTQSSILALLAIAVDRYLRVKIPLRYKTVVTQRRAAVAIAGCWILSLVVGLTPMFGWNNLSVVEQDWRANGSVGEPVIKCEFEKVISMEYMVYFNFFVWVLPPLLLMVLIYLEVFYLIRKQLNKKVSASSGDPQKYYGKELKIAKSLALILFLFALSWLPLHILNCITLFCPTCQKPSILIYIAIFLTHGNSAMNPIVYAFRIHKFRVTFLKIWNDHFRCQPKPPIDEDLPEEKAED
In short: (§2)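 Membrane radioligand binding: A1 in rat brain cortical membranes and A2A in rat brain striatal membranes, with human A1 and A2A in recombinant CHO cell membranes. Radioligands are [3H]CCPA for A1 and [3H]MSX-2 for A2A. Full concentration-inhibition curves use six to ten concentrations spanning three orders of magnitude, with at least three independent experiments.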

[5] = molecular target: T3, Adenosine receptor A3 (Homo sapiens, UniProt P0DMS8); test: Displacement of [3H]PSB-11 from human adenosine A3 receptor expressed in CHO cell membranes; in short: as §1
T3 sequence (P0DMS8 whole entry): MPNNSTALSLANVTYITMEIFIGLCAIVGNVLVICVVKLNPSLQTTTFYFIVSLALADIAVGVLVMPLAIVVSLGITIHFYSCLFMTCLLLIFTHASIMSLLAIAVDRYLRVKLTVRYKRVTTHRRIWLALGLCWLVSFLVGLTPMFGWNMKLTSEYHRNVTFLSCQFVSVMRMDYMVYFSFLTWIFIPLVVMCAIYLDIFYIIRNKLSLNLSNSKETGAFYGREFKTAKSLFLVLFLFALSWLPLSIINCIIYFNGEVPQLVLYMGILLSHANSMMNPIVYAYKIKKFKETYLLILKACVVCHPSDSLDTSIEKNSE

[6] = system: HEK293; test: Cytotoxicity against HEK293 cells assessed as decrease in cell viability after 48 hrs by formazan dye-based EZ4U assay; conditions: Homo sapiens, HEK293, 48 h
In short: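 HEK-293 cells are seeded at 1 × 10^4 per well and grown 24 h to 60% confluence. Compounds (25 mM DMSO stocks) are diluted into medium at final 0.1–250 μM, with DMSO ≤1%, and left 48 h.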

[7] = molecular target: Adenosine receptor A2a (Rattus norvegicus, UniProt P30543); test: Displacement of [3H]MSX-2 from adenosine A2A receptor in rat brain striatal membranes; format: cell membranes, Striatum, Membrane; in short: as §2
Chain of Adenosine receptor A2a (P30543 whole entry): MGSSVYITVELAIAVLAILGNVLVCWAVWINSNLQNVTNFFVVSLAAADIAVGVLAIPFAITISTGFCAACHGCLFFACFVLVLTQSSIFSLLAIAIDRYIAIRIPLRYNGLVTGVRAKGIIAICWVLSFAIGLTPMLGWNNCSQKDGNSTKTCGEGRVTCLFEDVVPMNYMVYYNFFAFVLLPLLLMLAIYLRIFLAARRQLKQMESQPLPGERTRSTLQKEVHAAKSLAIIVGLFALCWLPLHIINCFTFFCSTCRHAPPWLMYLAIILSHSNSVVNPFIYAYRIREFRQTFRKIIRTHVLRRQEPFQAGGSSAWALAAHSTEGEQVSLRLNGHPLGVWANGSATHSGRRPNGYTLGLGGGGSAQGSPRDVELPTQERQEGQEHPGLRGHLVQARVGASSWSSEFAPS

[8] = molecular target: T3, Adenosine receptor A3; test: Binding affinity to human adenosine A3 receptor by radioligand displacement assay
In short: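 Membranes from CHO cells recombinantly expressing human A2B or A3 receptor. Competition curves use six to ten test-compound concentrations spanning three orders of magnitude, with at least three independent experiments.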

[9] = molecular target: T1, Adenosine receptor A2b; test: Displacement of [3H]PSB-603 from human adenosine A2B receptor expressed in CHO cell membranes
[10] = Metabolic stability in rat liver microsomes at 50 uM preincubated for 5 mins followed by addition of NADPH regenerating system and measured after 120 mins by UPLC/MS analysis; format: ADME, microsome; conditions: 2 h
In short: (§3)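 Incubations use pooled human (adult male and female) or rat liver microsomes at 1 mg/ml in 0.1 M Tris-HCl pH 7.4 with compound at 50 μM. After 5 min preincubation at 37 °C, an NADPH regenerating system is added to start the reaction. Cold methanol stops it at 120 min; samples are centrifuged and the supernatant analysed by UPLC/MS.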

[11] = Metabolic stability in human liver microsomes at 50 uM preincubated for 5 mins followed by addition of NADPH regenerating system and measured after 120 mins by UPLC/MS analysis; format: ADME, microsome; conditions: 2 h; in short: as §3
[12] = (§4) Drug level in human liver microsomes treated with 2-(4-(2-(1,3-Dibutyl-2,4-dioxo-1,2,3,4,7,8-hexahydropyrimido[2,1-f]purin-9(6H)-yl)ethyl)phenoxy)-N-(3-(diethylamino)propyl)-acetamide at 50 uM preincubated for 5 mins followed by addition of NADPH regenerating system and measured after 120 mins by UPLC/MS analysis; format: ADME, microsome; conditions: 2 h; in short: as §3
[13] = as §4, with “rat” for “human”; format: ADME, microsome; conditions: 2 h; in short: as §3

Ki [1]: 126 nM | IC50 [2]: 230 nM | solubility [3]: 632 µM (≈ 385 µg/mL) | Ki [4]: 24.8 nM | Ki [5]: 248 nM | Ki [7]: 318 nM
SMILES: CCCCn1c(=O)c2c(nc3n2CCCN3CCc2ccc(OCC(=O)NCCCN(CC)CC)cc2)n(CCCC)c1=O
IC50 [6]: 27300 nM

Ki [8]: 4390 nM
SMILES: CCCn1c(=O)c2[nH]c(C34CC5CC(CC3C5)C4)nc2n(CCC)c1=O [ROLOFYLLINE]

inhibition (INH) ([2]; human, recombinant enzyme): Not Active | Ki [9]: 66.3 nM | Ki [4]: 36.6 nM | Ki [5]: 204 nM | Ki [7]: 455 nM | Stability [10]: Stable | Stability [11]: Stable
SMILES: CCCCn1c(=O)c2c(nc3n2CCCN3CCc2ccc(OCC(=O)NCCN3CCCC3)cc2)n(CCCC)c1=O
IC50 [6]: 23400 nM

Drug metabolism [12]: Metabolite_Detected | Drug metabolism [13]: Metabolite_Detected
SMILES: CCCCn1c(=O)n(CCC(C)O)c(=O)c2c1nc1n2CCCN1CCc1ccc(OCC(=O)NCCCN(CC)CC)cc1 (stereo not drawn)
